ADAM10 inh – inhibits human ADAM10; recombinant ADAM10, EDANS/DABCYL FRET peptide cleavage, 3 h; inhibition, % at 7 µM; 370,000 compounds, 0.62% hits; AID 720582;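 active = inhibition above a per-campaign cutoff equal to the mean of compounds falling between control-based bounds plus 3 SD, cut at about 20% in these data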;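 also: 0% = DMSO wells while the 100% control is not disclosed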
GASC-1 inh – human JMJD2C demethylase inhibition; Q9H3R0; 330,000 compounds, 0.069% hits; inhibition, % at 2.35 µM; GST-JMJD2C(1-420) H3K9me3 demethylation, DELFIA europium;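 active = more than half of a compound's replicate wells show inhibition beyond 50%, single wells judged on their own value; inconclusive = some, but no more than half, of replicates pass 50% inhibition; inactive = no replicate passes 50% inhibition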;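 also: signal counts dimethyl H3K9 product captured on neutravidin plate; 0% = median of DMSO wells and 100% = 0.3 times that DMSO median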
ADAM17 inh – inhibitors of human ADAM17 | recombinant ADAM17, EDANS/DABCYL FRET peptide cleavage | inhibition, % at 6.95 µM | 370,000 compounds, 0.83% hits;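 active = inhibition above the mean of compounds lying between control limits plus 3 SD, set per campaign, cut at about 8.5% in these data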;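 also: 0% = DMSO-only wells as the low control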
Target sequence (P78536 215-824 limits assumed): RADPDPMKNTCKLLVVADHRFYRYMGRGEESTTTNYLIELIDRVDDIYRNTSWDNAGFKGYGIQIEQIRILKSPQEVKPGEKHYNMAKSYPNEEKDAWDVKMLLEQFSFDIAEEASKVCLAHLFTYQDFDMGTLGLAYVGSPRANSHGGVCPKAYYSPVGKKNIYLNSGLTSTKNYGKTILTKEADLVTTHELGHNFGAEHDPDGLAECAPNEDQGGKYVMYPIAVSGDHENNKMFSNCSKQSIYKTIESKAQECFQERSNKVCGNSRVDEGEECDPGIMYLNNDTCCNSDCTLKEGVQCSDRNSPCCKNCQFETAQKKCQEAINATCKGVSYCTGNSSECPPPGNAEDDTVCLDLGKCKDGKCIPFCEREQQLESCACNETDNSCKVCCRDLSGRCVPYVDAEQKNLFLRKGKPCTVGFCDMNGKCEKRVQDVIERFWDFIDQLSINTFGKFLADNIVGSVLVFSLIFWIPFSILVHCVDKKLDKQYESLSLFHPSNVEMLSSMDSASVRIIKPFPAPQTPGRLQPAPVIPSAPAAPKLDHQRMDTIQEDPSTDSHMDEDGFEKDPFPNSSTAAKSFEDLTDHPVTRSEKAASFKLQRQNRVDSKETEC
NR2E3 ag-1 – human photoreceptor-specific nuclear receptor agonism; CHO-S Gal4-NCOR/VP16-NR2E3 two-hybrid, luciferase; inhibition of corepressor binding, % at 3.98 µM; 360,000 compounds, 0.35% hits;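 active = inhibition above the mean of all tested compounds plus 3 SD, cut at about 70% in these data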;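 also: 0% = DMSO with NR2E3 transfected cells and 100% = cells lacking NR2E3 construct; higher means lower luciferase signal from less NR2E3 corepressor binding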
KLK7 zymogen act – proKLK7 (human) activation, primary screen. 370,000 compounds, 0.9% hits. activation, % at 7 µM. purified proKLK7, EDANS-DABCYL substrate fluorescence; 100% is mature enzyme control, 0% vehicle;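 active = activation above the mean of all tested compounds plus 3 SD, computed per campaign excluding outliers beyond control limits, cut at about 13% in these data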
NR2E3 ag-2 – activates human photoreceptor nuclear receptor NR2E3; GST-NR2E3/biotin-RetCOR TR-FRET, 1536-well; 320,000 compounds, 0.12% hits; AID 2300; Q9Y5X4; inhibition of corepressor binding, % at 4.78 µM;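 active = percent inhibition above the cutoff of mean plus 3 SD of all tested compounds, set per screening campaign, cut at about 20% in these data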;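 also: 0% = DMSO wells and 100% = biotin wells as full block of FRET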
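Test system: GST-NR2E3 and biotin-RetCOR proteins | Quantity: 1.35 nM GST-tagged NR2E3 final | Medium: Tris pH 7.5 | Also added: 7 nM biotin-RetCOR | Dosing: Compound at 4.8 µM, single dose | Timing: 5 h at 4 °C | Detection: Time-resolved FRET | Read-out basis: Percent inhibition | Benchmarks: Biotin wells as high control, 0.6% DMSO wells as low control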
NR2E3 ag confirm – NR2E3 agonism confirmed in two-hybrid assay; AID 624378; shares compounds with NR2E3 ag-1; CHO-S mammalian two-hybrid NR2E3-NCOR, luciferase luminescence; inhibition, % at 3.98 µM; 2,300 compounds, 51% hits;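 active = average inhibition above a cutoff equal to the mean inhibition of all tested compounds plus one SD, cut at about 70% in these data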;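 also: 0% = DMSO in NR2E3 cells and 100% = DMSO in cells lacking NR2E3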
GAL4-VP16 luc – counter-screen for NR2E3 agonists: GAL4-VP16 reporter inhibitors; 2,300 compounds, 29% hits; CHO-S GAL4-VP16 luciferase reporter, luminescence; inhibition, % at 3.98 µM; shares compounds with NR2E3 ag-1;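 active = mean inhibition above a cutoff equal to the average over all tested compounds plus one standard deviation, cut at about 70% in these data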;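 also: luciferase from a UAS reporter driven by GAL4-VP16 transactivation; 0% = DMSO with VP16-transfected cells and 100% = DMSO with cells lacking VP16; higher means less reporter light so more repression of VP16 activity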
* marks the source's active call; other numbers are inactive results; i = inactive; ? = inconclusive; . = no result given. Hits are enriched below; roughly 2.5% of the tested compounds scored in any of these assays.

SMILES	ADAM10 inh	GASC-1 inh	ADAM17 inh	NR2E3 ag-1	KLK7 zymogen act	NR2E3 ag-2	NR2E3 ag confirm	GAL4-VP16 luc
CC(C)c1ccc(CC(=O)N2CCC2(C)C(=O)Nc2cccc(C#N)c2)cc1 (stereo unspecified)	6	.	0	52	0	.	17	30
Cc1ccc2nc(C)c(CN3CCN(c4ccc([N+](=O)[O-])cc4Cl)CC3)n2c1	-5	4	0	104*	0	1	95*	84*
CC(C)(C)c1ccc(-c2nc(O)c(CC(=O)O)s2)cc1	.	-6	.	.	.	0	.	.
Cc1cc(NC2CCCCC2)nc(NCc2ccccc2)n1	-9	6	-4	75*	0	2	92*	76*
CC(=O)Nc1ccc(S(=O)(=O)NCCOc2ccc(Cl)cc2C)cc1	3	-4	0	16	-1	3	.	.
O=C(C1CCC1)N1CCc2cc(S(=O)(=O)NCC3COc4ccccc4O3)ccc21 (stereo unspecified)	2	-2	2	67	0	-2	60	37
C=CCC(=O)NC1CC(C)(C)Cc2c1cnn2-c1ccccc1C (stereo unspecified)	-4	-7	-7	-5	0	0	.	.
COc1ccc(-c2coc3c(C(=O)NCc4ccc(F)c(F)c4)cccc23)c(C)c1	1	.	1	30	0	.	.	.
CCCCOCCCNc1ncnc2c1[nH]c1ccccc12	-175	-9	-54	87*	1	0	96*	82*
NC(=O)c1nnsc1Sc1c(C(N)=O)nnn1-c1cccc(N)c1	-8	42	-2	-7	0	2	.	.
COCc1cc(C)nc2sc(C(=O)Nc3nccs3)c(N)c12	-77	-1	-20	-13	4	-2	.	.
Cc1cccc(C2=NN(c3ccc(Br)cc3)[C@@H](C(=O)N3CCOC3=O)[C@@H]2C)c1	-283	.	-84	-20	-13	.	.	.
O=S(=O)(c1cc(C(F)(F)F)ccc1Cl)N1CCN(c2ncnc3ccccc23)CC1	-4	.	-6	99*	-2	.	95*	86*
CN1CCCN(S(=O)(=O)c2ccc3c(c2)n(C)c(=O)c(=O)n3C)CC1	-12	.	-1	.	0	.	.	.
O=C(Nc1ccc(OC(F)(F)F)cc1)N1CCc2nc(NCc3cccc(Oc4ccccc4)c3)ncc2C1	-13	.	-3	62	-2	.	21	46
Cc1oc2cc(OCC(=O)O)ccc2c(=O)c1Oc1ccccc1	-7	-8	-5	-5	-1	-2	.	.
CCOC(=O)c1oc2ccc3c(c2c1C)C(=O)CC1(CCN(C(=O)OCC)CC1)O3	-32	0	-11	-26	0	1	.	.
CC(C)C12CN3CC(C(C)C)(CN(C1)C3c1ccc3c(c1)OCO3)C2=O (stereo unspecified)	2	6	6	-3	0	2	.	.
CCc1nc2ccc(C(=O)Nc3ccc4c(c3)OCC(=O)N4)cn2c1N(CC)CCOC	-1	.	-1	-17	0	.	.	.
CCCCOc1ncnc2c1[nH]c1ccccc12	-153	24	-49	79*	2	-1	92*	64
COc1ccccc1C1CC(c2ccccc2)=NN1C(=S)Nc1ccccc1 (stereo unspecified)	1	-34	1	-27	-1	-2	.	.
O=C(/C=C/c1ccc2c(c1)OCO2)Nc1nc(-c2ccccc2)cs1	-52	42	-16	-25	-115	2	.	.
Cc1cnc(C(=O)Nc2cccc3cccnc23)cn1	2	0	-5	77*	0	.	-6	-10
O=C(NCC1CCCO1)C1CC(c2ccc(Cl)c(Cl)c2)=NO1 (stereo unspecified)	5	-7	1	48	0	-1	25	19
CC(Nc1ncnc2sccc12)c1ccccc1 (stereo unspecified)	3	-11	1	106*	0	-2	97*	86*
SMILES	ADAM10 inh	GASC-1 inh	ADAM17 inh	NR2E3 ag-1	KLK7 zymogen act	NR2E3 ag-2	NR2E3 ag confirm	GAL4-VP16 luc
Cc1c(C)c2c(OCC(=O)NCc3ccccn3)cc3c(c2oc1=O)CCC(C)(C)O3	i	0	-413	-14	-24	9	.	.
COc1cc(C(=O)NC2CCCCN(C(C)C)C2=O)cc(OC)c1OC (stereo unspecified)	-2	.	0	.	0	.	.	.
CCc1cccc(CC)c1NC(=O)/C(C#N)=C/c1ccccc1C(F)(F)F	5	-4	3	75*	0	-1	67	61
CS(=O)(=O)N1CCCC(c2nc(-c3ccc(S(=O)(=O)NCc4ccccc4)cc3)no2)C1 (stereo unspecified)	.	3	.	50	.	-2	73*	68
O=C(/C=C/c1ccccc1)OCCN1C(=O)c2ccccc2C1=O	-2	5	3	-33	0	-1	.	.
CCOc1ccc(NS(=O)(=O)c2ccc(C(=O)N3CCCCC3)cc2)cc1	-3	0	1	58	0	0	40	54
C(=NN1CCCCCC1)c1ccc2ccccc2n1	-14	.	-3	95*	0	.	86*	68
O=C(C1=C[C@H](c2ccccc2)C[C@H](OCCCCO)O1)N1CCN(Cc2ccccc2)CC1	-10	-10	-6	-30	1	-2	.	.
O=[N+]([O-])c1ccc(O)c2ncccc12	6	?	1	103*	0	-3	81*	41
C=C(C)COc1ccc(-c2[nH]ncc2Oc2ccccc2OC)c(O)c1	-8	-43	-4	-27	0	-3	.	.
C/C(=N/NC(=O)CNC(=O)CCc1ccccc1)c1ccc(Cl)c(Cl)c1	2	6	-4	5	0	-1	.	.
CC(=O)c1c(C(C)=O)c(C)n(-c2ccc(C(=O)O)cc2)c1C	-4	7	-5	-25	0	-2	.	.
CCc1nc2c(OCCC3CCCCC3)cccn2c1N(C=O)Cc1ccccc1	-4	.	3	15	0	.	.	.
N#Cc1c(-c2cccs2)cc(-c2ccccn2)nc1N	i	-16	-335	62	-9	2	27	-15
O=C1N=NC(=O)N1c1ccccc1	-7	0	-3	-1	0	4	.	.
Cc1cc(-c2ccc(C)c(S(=O)(=O)NCCCN3CCN(c4ccccc4F)CC3)c2)on1	0	0	-3	62	0	4	76*	68
O=[N+]([O-])c1ccc(N2CCN(C(=S)Nc3ccc(F)cc3)CC2)cc1	-2	53	-5	25	0	-2	.	.
Cc1ccc(COc2ccsc2C(=O)NNC(N)=S)cc1	-2	6	-2	14	0	1	.	.
CCN(c1cccc(C)c1)S(=O)(=O)c1ccc2c(c1)CCN2C(C)=O	-5	1	-1	-18	1	-2	.	.

From PubChem BioAssay
